One block for each compound: values may come before it.
Tests used:
[1] = tested on: HepG2; test: Induction of cell cycle arrest in human HepG2 cells assessed as accumulation at G2 phase at 0.5 uM after 48 hrs by propidium iodide staining based flow cytometric analysis (reference value: 16.48 to 16.97%); type: functional
In short: (§1)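 HepG2 cells were treated with 0, 0.50, 1.0 or 2.0 test agent for 48 h. Cells were washed in cold PBS and fixed in 70% ethanol at −20 °C overnight. DNA-content distribution was measured by flow cytometry. Mean ± SD, three independent experiments.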

[2] = tested on: HepG2; test: Induction of cell cycle arrest in human HepG2 cells assessed as accumulation at S phase at 1 uM after 48 hrs by propidium iodide staining based flow cytometric analysis (reference value: 33.22 to 33.58%); type: functional
[3] = tested on: HepG2; test: Induction of cell cycle arrest in human HepG2 cells assessed as accumulation at S phase at 2 uM after 48 hrs by propidium iodide staining based flow cytometric analysis (reference value: 33.22 to 33.58%); type: functional
[4] = tested on: B16; test: Antiproliferative activity against mouse B16 cells assessed as reduction in cell viability after 72 hrs by MTT assay; details: B16, 72 h
[5] = tested on: HepG2; test: Induction of cell cycle arrest in human HepG2 cells assessed as accumulation at S phase at 0.5 uM after 48 hrs by propidium iodide staining based flow cytometric analysis (reference value: 33.22 to 33.58%); type: functional
[6] = tested on: K562; test: Induction of cell cycle arrest in human K562 cells assessed as accumulation at G1 phase at 0.5 uM after 48 hrs by propidium iodide staining based flow cytometric analysis (reference value: 43.24 to 43.37%); type: functional
[7] = tested on: HepG2; test: Antiproliferative activity against human HepG2 cells assessed as reduction in cell viability after 72 hrs by MTT assay; details: HepG2, 72 h
[8] = tested on: L02; test: Cytotoxicity against human L02 cells assessed as cell viability after 72 hrs by MTT assay; details: L02, 72 h
[9] = tested on: K562; test: Induction of cell cycle arrest in human K562 cells assessed as accumulation at S phase at 2 uM after 48 hrs by propidium iodide staining based flow cytometric analysis (reference value: 44.73 to 45.96%); type: functional
[10] = tested on: K562; test: Induction of cell cycle arrest in human K562 cells assessed as accumulation at G2 phase at 2 uM after 48 hrs by propidium iodide staining based flow cytometric analysis (reference value: 10.96 to 12.03%); type: functional
[11] = tested on: K562; test: Induction of cell cycle arrest in human K562 cells assessed as accumulation at G2 phase at 1 uM after 48 hrs by propidium iodide staining based flow cytometric analysis (reference value: 10.96 to 12.03%); type: functional
[12] = tested on: K562; test: Induction of cell cycle arrest in human K562 cells assessed as accumulation at G2 phase at 0.5 uM after 48 hrs by propidium iodide staining based flow cytometric analysis (reference value: 10.96 to 12.03%); type: functional
[13] = tested on: K562; test: Induction of cell cycle arrest in human K562 cells assessed as accumulation at G1 phase at 1 uM after 48 hrs by propidium iodide staining based flow cytometric analysis (reference value: 43.24 to 43.37%); type: functional
[14] = tested on: K562; test: Induction of cell cycle arrest in human K562 cells assessed as accumulation at S phase at 0.5 uM after 48 hrs by propidium iodide staining based flow cytometric analysis (reference value: 44.73 to 45.96%); type: functional
[15] = tested on: MCF7; test: Antiproliferative activity against human MCF7 cells assessed as reduction in cell viability after 72 hrs by MTT assay; details: MCF7, 72 h
[16] = Cytotoxicity against human PBMC cells assessed as cell viability after 72 hrs by MTT assay
[17] = tested on: HepG2; test: Induction of cell cycle arrest in human HepG2 cells assessed as accumulation at G1 phase at 2 uM after 48 hrs by propidium iodide staining based flow cytometric analysis (reference value: 49.46 to 50.3%); type: functional; in short: as §1
[18] = tested on: HepG2; test: Induction of cell cycle arrest in human HepG2 cells assessed as accumulation at G2 phase at 1 uM after 48 hrs by propidium iodide staining based flow cytometric analysis (reference value: 16.48 to 16.97%); type: functional; in short: as §1
[19] = tested on: HepG2; test: Induction of cell cycle arrest in human HepG2 cells assessed as accumulation at G1 phase at 0.5 uM after 48 hrs by propidium iodide staining based flow cytometric analysis (reference value: 49.46 to 50.3%); type: functional; in short: as §1
[20] = tested on: HepG2; test: Induction of cell cycle arrest in human HepG2 cells assessed as accumulation at G1 phase at 1 uM after 48 hrs by propidium iodide staining based flow cytometric analysis (reference value: 49.46 to 50.3%); type: functional; in short: as §1
[21] = tested on: K562; test: Induction of cell cycle arrest in human K562 cells assessed as accumulation at G1 phase at 2 uM after 48 hrs by propidium iodide staining based flow cytometric analysis (reference value: 43.24 to 43.37%); type: functional
[22] = tested on: K562; test: Induction of cell cycle arrest in human K562 cells assessed as accumulation at S phase at 1 uM after 48 hrs by propidium iodide staining based flow cytometric analysis (reference value: 44.73 to 45.96%); type: functional
[23] = tested on: HCT-116; test: Antiproliferative activity against human HCT-116 cells assessed as reduction in cell viability after 72 hrs by MTT assay; details: HCT-116, 72 h
[24] = tested on: HepG2; test: Induction of cell cycle arrest in human HepG2 cells assessed as accumulation at G2 phase at 2 uM after 48 hrs by propidium iodide staining based flow cytometric analysis (reference value: 16.48 to 16.97%); type: functional
[25] = Prodrug conversion in THF/PBS buffer assessed as H2S release concentration at 0.1 mM in presence of TCEP after 20 mins by methylene blue staining based UV-Vis spectrophotometric method; type: ADME; details: 100 µM
[26] = tested on: K562; test: Antiproliferative activity against human K562 cells assessed as reduction in cell viability after 72 hrs by MTT assay; details: K562, 72 h

IC50 [4]: 24.9 µM | IC50 [7]: 8.95 µM | IC50 [15]: 13.8 µM | IC50 [23]: 11.7 µM
Structure (SMILES): C=C1C(=O)[C@]23[C@H](O)[C@H]1CC[C@H]2[C@@]12CO[C@]3(O)[C@@H](O)[C@@H]1C(C)(C)CC[C@@H]2O [ORIDONIN]
Activity [1]: 13.25% | Activity [2]: 27.54% | Activity [3]: 26.2% | Activity [5]: 29.64% | Activity [6]: 46.09% | IC50 [8]: 21.6 µM | Activity [9]: 32.78% | Activity [10]: 6.62% | Activity [11]: 5.79% | Activity [12]: 9.81% | Activity [13]: 55.67% | Activity [14]: 44.1% | IC50 [16]: > 50 µM | Activity [17]: 68% | Activity [18]: 10.54% | Activity [19]: 57.11% | Activity [20]: 61.88% | Activity [21]: 60.6% | Activity [22]: 38.54% | Activity [24]: 5.8%

IC50 [4]: 27.5 µM | IC50 [7]: 4.45 µM | IC50 [15]: 14.7 µM | Drug metabolism [25]: 15 µM | IC50 [26]: 2.17 µM | IC50 [23]: 27.5 µM
Structure (SMILES): C=C1C(=O)[C@]23[C@H](OC(=O)CCC(=O)OCCCOc4ccc(-c5cc(=S)ss5)cc4)[C@H]1CC[C@H]2[C@@]12CO[C@@]3(O)[C@@H](O)[C@@H]1C(C)(C)CC[C@@H]2O
IC50 [8]: 26.5 µM | IC50 [16]: > 50 µM

Source: ChEMBL document CHEMBL4706489, “Hydrogen sulfide releasing oridonin derivatives induce apoptosis through extrinsic and intrinsic pathways” (Eur J Med Chem, 2020)
